Assay results gathered from unrelated publications.
Protocols differ between the studies behind these lines.
Target: Mitogen-activated protein kinase 7 (MAPK7, Homo sapiens, UniProt Q13164)

SMILES | read-out | mode | technique | tested at | endpoint | result
Nc1ncnc2occ(-c3ccc(NC(=O)Nc4cc(C(F)(F)F)ccc4F)cc3)c12 | cell-free assay | inhibitor |  | 20 µM | remaining signal | 1.6%
CS(=O)(=O)N1CCCC(NC(=O)[C@H](CCC2CCCCC2)NC(=O)c2ccc(CNc3ncnc4c3nnn4-c3ccccc3)cc2)C1 (stereo partly drawn) | cell-free assay |  | competition with immobilised ligand | 0.1 µM | remaining binding | 94%
COc1cc(Nc2cnc(C#N)c(O[C@H](C)CN(C)C)n2)ncc1-c1cnn(C)c1 | enzyme activity | inhibitor | radiometric | 1 µM | remaining activity | 86%
Cc1nc(N2CC[C@@H](O)C2)ncc1-c1cc(C(F)(F)F)cc2[nH]ncc12 | binding |  | competition with immobilised ligand | 1 µM | remaining binding | 83%
CC(C)(O)[C@H]1CC[C@H](Nc2ccc3ncc(-c4cccc(C(F)(F)F)c4)n3n2)CC1 | enzyme activity | inhibitor |  | 1 µM | remaining activity | 98.9%
COc1ccc2c(c1)O[C@@H](c1ccc(OC)c(OC)c1)C[C@H]2NC(=O)C1(c2ccc3c(c2)OC(F)(F)O3)CC1 | cell-free assay |  | competition with immobilised ligand | 1 µM | remaining binding | 100%
O=C(Nc1cnn(-c2csc(C(=O)NC3COC3)c2)c1)Nc1ccccc1Cl | enzyme activity | inhibitor |  | 5 µM | remaining activity | 119%
Cc1nccc(COC(=O)N2C[C@@H]3[C@@H](CNC(=O)c4ccc5[nH]nnc5c4)[C@@H]3C2)n1 | cell-free assay |  | competition with immobilised ligand | 1 µM | remaining binding | 98%
FC(F)(F)Oc1cccc(-c2cnc3ccc(-c4ccncc4)nn23)c1 | enzyme activity | inhibitor | radiometric | 1 µM | activity vs control | 51%
c1ccc(CNc2nc(N3CCOc4ccccc43)nc3c2CCCC3)cc1 | target engagement in cells | inhibitor | chemoproteomics | 20 mM | inhibition | -6.4%
O=C(Nc1cnn(-c2csc(C(=O)NC3COC3)c2)c1)Nc1c(F)cccc1Cl | enzyme activity | inhibitor |  | 5 µM | remaining activity | 75.9%
CC(C)(C)c1nc2c(s1)c1nc(N)ncc1c1ccc(NS(=O)(=O)c3c(F)cccc3F)c(F)c12 | enzyme activity | inhibitor | radiometric | 1 µM | remaining activity | 80%
